Screening results as filed in PubChem BioAssay.
The list is not random: actives were taken first. Their share in the collection is about 1.3%.
C-LANA FP: KSHV C-LANA DNA binding inhibition; inhibition, % at 9 µM; MBP-C-LANA/FAM-LBS DNA binding, fluorescence polarization; AID 504423; actives 0.078% (n = 340,000);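 active = highest replicate inhibition at or above 60% at 9 µM, even if other replicates fall short; inactive = all replicates below 60% inhibition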;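 note: 0% = neutral control wells and 100% = 4 µM acridine orange control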
Keap1 Nrf2 FP: disrupts human Keap1 binding to Nrf2 peptide; Keap1 Kelch-Nrf2 peptide fluorescence polarization, 1536-well; inhibition, % at 9.4 µM; actives 0.15% (n = 340,000); AID 504523; in the data active = inhibition above about 12%;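 note: human Keap1 Kelch domain with fluorescein labeled Nrf2 9mer peptide probe; 0% = neutral control wells and 100% = peptide positive control; higher means more block of Keap1 binding to Nrf2 peptide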
MEX-5 binding: C. elegans MEX-5 TCR-2 RNA binding activity | Q9XUB2 | MEX-5/FITC-TCR2 RNA binding, fluorescence polarization; stronger effect = lower value | activity score (negative = inhibition of binding), % at 10 µM | actives 0.38% (n = 300,000);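 active = inhibition past about -25% in most replicates, and total fluorescence under double the plate's negative control median, limit read from the data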;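 note: 0% = DMSO and -100% = 5 µM competing unlabeled TCR2 RNA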
EBV gp42 inh: EBV gp42 inhibition; Fluorescence polarization binding assay, mP read-out; actives 0.42% (n = 220,000); Q1HVG2; inhibition, % (tested at 21.74 µM); in the data active = inhibition above about 50%
GRK2 aptamer HTS: blocks RNA aptamer binding to human GRK2 | P25098 | bead flow cytometry, FAM-aptamer displacement from GRK2 | inhibition of aptamer binding, % at 10 µM | actives 0.59% (n = 330,000) | AID 488847;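 active = inhibition of aptamer binding above 40%, roughly 3 SD of noise, on plates passing a quality check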;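 note: median bead fluorescence of bound FAM aptamer so fluorescent compounds give negative values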
Target sequence (P25098 whole entry, looked up): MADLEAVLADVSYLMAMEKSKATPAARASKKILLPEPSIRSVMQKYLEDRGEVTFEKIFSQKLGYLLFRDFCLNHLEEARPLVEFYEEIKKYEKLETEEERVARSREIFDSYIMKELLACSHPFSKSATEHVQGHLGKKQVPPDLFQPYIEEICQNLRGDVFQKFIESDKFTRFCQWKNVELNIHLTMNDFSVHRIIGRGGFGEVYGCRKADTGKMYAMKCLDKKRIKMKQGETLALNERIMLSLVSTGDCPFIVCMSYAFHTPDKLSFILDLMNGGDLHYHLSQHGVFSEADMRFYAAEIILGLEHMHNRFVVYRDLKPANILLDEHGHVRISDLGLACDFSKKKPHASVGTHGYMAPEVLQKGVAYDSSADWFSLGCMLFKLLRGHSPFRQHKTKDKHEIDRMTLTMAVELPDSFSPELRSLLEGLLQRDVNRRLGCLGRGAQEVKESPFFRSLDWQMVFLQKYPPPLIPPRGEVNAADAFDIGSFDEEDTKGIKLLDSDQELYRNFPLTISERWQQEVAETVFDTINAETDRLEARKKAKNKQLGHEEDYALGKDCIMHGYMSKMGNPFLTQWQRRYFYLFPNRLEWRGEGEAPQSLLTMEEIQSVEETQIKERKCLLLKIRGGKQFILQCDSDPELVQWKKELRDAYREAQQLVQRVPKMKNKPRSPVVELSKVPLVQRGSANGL
T cell modulator: T cell immune modulators affecting CD8 T cell-vesicle binding. 2C CD8+ T cell-vesicle binding, flow cytometry; stronger effect = lower value. response (vesicle binding), % at 7 µM. actives 0.068% (n = 330,000);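 active = response, share of CD8 T cells binding vesicles, and their 90th percentile fluorescence all below set limits, cut at about 80% in these data, passing the limit was not always enough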;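 note: values below 100% mean blocked vesicle binding to the CD8+ T cells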
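Also added: QL9-peptide-loaded Drosophila micro-vesicles bearing Ld, ICAM-1 and B7-1; Test system: purified 2C TCR transgenic mouse naive CD8+ T cells; Measured by: cytometric PE anti-B7-1 and Alexa647 anti-CD8 signals after 1% paraformaldehyde fixation; Timing: binding step 1.5 h, 37 °C, antibody labelling 20 min, ice.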
GRK2 CP1: confirmation of human GRK2 inhibitors displacing RNA aptamer; shares compounds with GRK2 aptamer HTS; bead-bound GRK2, FAM-aptamer displacement, flow cytometry; aptamer displacement, % at 10 µM; actives 4% (n = 2,000);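 active = aptamer displacement above 40%, near three times the noise of non-fluorescent compounds, on plates passing quality checks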;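 note: negative values mostly reflect intrinsic compound fluorescence rather than true enhancement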
Aptamer quench 1: quenches fluorescent RNA aptamer, GRK2 hit artifact | Fluorescent RNA aptamer beads, quenching, flow cytometry; stronger effect = higher value | 110 tested, under 10 active | shares compounds with GRK2 aptamer HTS | fluorescence change (kMESF span), kMESF (test concentration not listed);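 active = compounds whose bead fluorescence drops by more than 37 kMESF across the dose range, marking them as dye quenchers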
FAM quench CP1: quenches fluorescent RNA aptamer, GRK2 hit artifact. Carboxyfluorescein RNA aptamer on beads, flow cytometry quenching; stronger effect = lower value. fluorescence response (% of DMSO), % at 10 µM. AID 504580. shares compounds with GRK2 aptamer HTS. 2,000 tested, under 10 active;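 active = compounds that quench the bead-bound fluorescent RNA probe, cutting fluorescence to under half of the solvent control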;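 note: counterscreen run without GRK2 so only probe quenching by compound is measured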
GRK2 confirm 2: confirmation of human GRK2 inhibitors binding RNA aptamer site; shares compounds with GRK2 aptamer HTS; bead-bound GRK2, FAM-aptamer displacement, flow cytometry; inhibition of aptamer binding, % at 10 µM; 360 tested, under 10 active; AID 504782;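 active = inhibition of aptamer binding above 40%, about triple the noise seen with nonglowing compounds, on plates passing quality control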;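 note: negative values mostly come from compounds that fluoresce themselves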
FAM quench SP: counter-screen for GRK2 binding hits: quenchers of fluorescent RNA aptamer. shares compounds with GRK2 aptamer HTS. carboxyfluorescein RNA aptamer beads, flow cytometry quenching; stronger effect = lower value. fluorescence response vs DMSO, % at 10 µM. 360 tested, under 10 active;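 active = response vs DMSO under 50%, meaning signal dropped by over half, treated as fluorescence quencher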;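 note: labelled aptamer on streptavidin beads without GRK2 as a quench counter-screen; 100% = bead fluorescence of DMSO wells and lower means quenching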
Starred values were filed as active, the others as inactive; i = inactive; . = no result given.

SMILES	C-LANA FP	Keap1 Nrf2 FP	MEX-5 binding	EBV gp42 inh	GRK2 aptamer HTS	T cell modulator	GRK2 CP1	FAM quench CP1	others
CC1(C)N([O-])c2cc([N+](=O)[O-])ccc2[N+]1=O	.	.	.	-16	68*	i	3	95
CC(C(=O)N1CCOCCOCCOCC1)N1C(=O)c2ccccc2C1=O (stereo unspecified)	-1	2	2	4	86*	212	-1	98
CCCC[N+](C)(C)CCC(=O)NC(C)(C)CS(=O)(=O)[O-]	11	7	0	-17	40	390	27	103	Aptamer quench 1=-236
O=C(COC(=O)c1ccc2c(c1)OCO2)Nc1ccccc1Cl	-2	0	.	.	0	280	.	.
CC(=O)c1cccc(N2Cc3ccccc3C2=NC(=O)CCl)c1	-1	-2	-3	-16	0	281	.	.
CCc1nnc(NC(=O)CCS(=O)(=O)c2ccc(C)cc2)s1	1	2	0	.	0	321	7	99
Cc1ccc(C)c(NC(=O)CCN2C(=O)C3CC=CCC3C2=O)c1 (stereo unspecified)	-1	-5	.	.	68*	348	1	97
COc1cccc(N2CC(C(=O)Nc3ccc(F)cc3)CC2=O)c1 (stereo unspecified)	0	7	0	.	2	279	.	.
CCCCN(C)C(=O)CNC(=O)c1nn(-c2ccc(OC)cc2OC)c(=O)c2ccccc12	-1	1	2	.	0	222	-3	101
COC(=O)c1ccc(CS(=O)(=O)c2ccccc2C)o1	-1	1	1	1	4	241	.	.	GRK2 confirm 2=-2;FAM quench SP=101
Cn1c(SCc2cccc(Br)c2)nnc1-c1ccccn1	-1	-2	0	-5	3	238	.	.
Cc1ccc(Cn2c(Cc3ccccc3)nc3ccccc32)cc1	2	0	0	6	96*	552	1	95
O=C(c1cccc(S(=O)(=O)N2CCc3ccccc32)c1)N1CCN(c2ccccn2)CC1	0	-5	1	0	2	364	0	97
Cc1onc(-c2ccccc2)c1C(=O)n1cc(Br)cn1	1	-1	3	-19	69*	257	0	97
CC1CN(C(=O)c2cccc(S(=O)(=O)N3CCOCC3)c2)CC(C)O1 (stereo unspecified)	1	-2	0	-12	27	182	1	100
Cc1cn(C2OC(COC(=O)c3ccccc3)C(O)C2O)c(=O)[nH]c1=O (stereo unspecified)	2	-8	2	5	0	686	.	.
CCN(CC)S(=O)(=O)c1ccc2c(c1)nc(CCC(=O)Nc1cccc(C(F)(F)F)c1)n2CC	-2	-3	-1	-21	0	284	.	.
COC(=O)C(NC(=O)c1ccco1)(Nc1nc(C2CC2)cs1)C(F)(F)F (stereo unspecified)	1	3	1	-9	90*	163	-4	102
CC[C@]12c3[nH]c4cc(CCC(=O)N(C)C)ccc4c3CCN1C(=O)[C@@H](CC(=O)NCCC1=CCCCC1)C[C@@H]2C(=O)N1CCN(C(=O)C2CC2)CC1	0	-2	.	.	2	.	.	.
Cc1ccc2nc(NC(=O)c3ccc(Br)o3)sc2c1	-3	-7	-3	.	1	943	.	.
Cc1ccc2nc3c(c(C(=O)O)c2c1)CCC3	3	0	1	-6	25	274	.	.
c1ccc2sc(N3CN(CCN4CCOCC4)CN(c4nc5ccccc5s4)C3)nc2c1	-2	-7	2	-4	31	225	-2	101
CC(=O)CCN1C(=O)NC2(CCCc3ccccc32)C1=O (stereo unspecified)	0	-3	0	.	58*	775	.	.	GRK2 confirm 2=-33;FAM quench SP=99
COC(=O)N/N=C/c1cc(C)n(-c2cccc3ccccc23)c1C	-1	-1	2	-15	1	199	.	.
COc1ccc(S(=O)(=O)N2CCCCC2)cc1NC(=O)CCNC(=O)c1ccc(Br)cc1	3	-1	2	.	2	162	.	.
SMILES	C-LANA FP	Keap1 Nrf2 FP	MEX-5 binding	EBV gp42 inh	GRK2 aptamer HTS	T cell modulator	GRK2 CP1	FAM quench CP1	others
O=C(O)C1Nc2c(Cl)cc(Cl)c(Cl)c2C2C=CCC12 (stereo unspecified)	1	-1	-2	.	59*	172	6	136
COc1ccccc1-c1nnc(SCC(=O)NC2CC2)n1C	-2	-8	.	.	86*	430	3	96
CC(C)C(=O)c1c(C(C)C)nn2ccccc12	1	3	0	.	0	914	1	99
O=C(Nc1ccccn1)Nc1ccccc1[N+](=O)[O-]	1	-1	-2	.	13	177	0	103
O=C(CNc1ccc(F)cc1Cl)Nc1cccc(S(=O)(=O)N2CCCCC2)c1	-1	-1	.	.	0	443	.	.
O[C@@H]1COC(Nc2ccc(N=Nc3ccccc3)cc2)C[C@@H]1O (stereo partly specified)	.	.	3	-13	2	187	.	.
CC(C)c1ccc(NC(=O)C2C3C=CC(CC3)C2C(=O)O)cc1 (stereo unspecified)	-1	0	.	.	0	305	.	.
CCCOc1ccc(OC(=O)Cc2ccc(OC)c(S(=O)(=O)N3CCOCC3)c2)cc1	.	.	0	.	100*	304	-7	100
S=c1[nH]nc(-c2ccc(Br)cc2)n1-c1ccc(Br)cc1	4	0	-1	.	1	318	.	.
